Screening data (PubChem)
Only some compounds are listed: those with a hit (about 2.6% of all), similar ones and a draw of the others.
5-HT1A blocker: human 5-HT1a receptor antagonists, primary screen, cell-based, CHO, Ga15 NFAT-bla reporter; 5-hydroxytryptamine receptor 1A (Homo sapiens), P08908; CHO 5-HT1a Ga15 NFAT-bla reporter, antagonist mode; inhibition, % at 10 µM; hit rate 0.68% among 62,000;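 active means inhibition above the mean of all tested compounds plus 3 SD, cut at about 43% in these data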;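 further: receptor stimulated by 5-CT agonist at 100 nM near EC80; beta-lactamase reporter measured by ratiometric fluorescence of a cleavable substrate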
S1P3 ag: human S1P3 receptor agonists, primary screen, cell-based, primary and confirmation, NFAT-BLA reporter; hit rate 0.1% among 60,000; activation, % at 4.5 µM; AID 373, 2006; S1P3 NFAT-BLA reporter cells, agonism, FRET ratio; relative to 1 µM S1P, basal subtracted;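 active means activation above the screen-wide mean plus 3 SD, cut at about 4.5% in these data, passing the limit was not always enough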
Target sequence (Q99500 whole entry, looked up): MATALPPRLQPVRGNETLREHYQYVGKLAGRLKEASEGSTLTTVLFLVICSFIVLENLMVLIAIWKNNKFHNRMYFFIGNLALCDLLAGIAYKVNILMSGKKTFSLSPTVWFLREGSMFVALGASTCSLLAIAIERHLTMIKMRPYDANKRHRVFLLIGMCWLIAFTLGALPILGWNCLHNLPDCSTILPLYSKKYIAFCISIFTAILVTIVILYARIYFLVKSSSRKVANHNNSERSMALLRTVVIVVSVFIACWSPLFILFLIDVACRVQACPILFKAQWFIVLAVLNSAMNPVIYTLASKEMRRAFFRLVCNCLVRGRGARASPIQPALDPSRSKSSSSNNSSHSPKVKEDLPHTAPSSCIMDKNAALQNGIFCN
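Assay system: CHO cells stably expressing human S1P3, Gα16 and NFAT-β-lactamase reporter. Timing: overnight plating, 4 h compound 37 °C, 2 h substrate RT. Signal: β-lactamase FRET emission ratio 460/535 nm. Measure: percent activation versus median 1 µM S1P response, basal-subtracted, per plate. Repeats: primary screen single test, confirmation screen in triplicate.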
E coli RNAP: E. coli RNAP inhibitors, biochemical | E. coli RNA polymerase, fluorescence transcription assay | inhibition, %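 (tested at 10 µM)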 | hit rate 0.2% among 62,000 | AID 559, 2006; in the data active means inhibition above about 20%;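 further: 0% = enzyme without compound and 100% = no enzyme blank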
5HT1E ag: 5-HT1E receptor agonists, primary screen, cell-based, HTS; CHO 5-HT1E Ga15 NFAT-bla reporter, FRET; 0% DMSO wells, 100% control agonist wells; activation, % at 6 µM; hit rate 0.69% among 65,000; AID 574, 2007;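 active means activation above a set limit, the screen-wide mean activation plus 3 SD, cut at about 8.5% in these data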;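 further: 100% = positive control agonist at 1 µM giving full maximal response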
HTR1A agonist: human 5-HT1a receptor agonists, primary screen, cell-based, CHO, Ga15 NFAT-bla reporter; CHO 5-HT1a Ga15 NFAT-bla reporter, FRET ratio; 0% basal, 100% maximal reference agonist; AID 567, 2006; hit rate 0.56% among 65,000; activation, % at 10 µM;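 active means activation above the screen-wide mean activation plus 3 SD, cut at about 19% in these data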;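 further: 0% = DMSO wells and 100% = 5-CT at EC100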
HTR1E antagonist: 5-HT1E receptor antagonists, primary screen, cell-based, HTS; CHO 5-HT1E Ga15 NFAT-bla reporter, FRET, antagonist; hit rate 0.99% among 65,000; inhibition, % at 6 µM; AID 571, 2007; 5-hydroxytryptamine receptor 1E (Homo sapiens), P28566;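 active means inhibition above a set limit, the mean inhibition across every tested compound plus 3 SD, cut at about 29% in these data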;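 further: signal is the 460 over 535 nm emission ratio of beta-lactamase substrate; 0% = agonist plus DMSO wells and 100% = wells without agonist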
Numbers without * were called inactive; . = not tested or not shown.

SMILES	5-HT1A blocker	S1P3 ag	E coli RNAP	5HT1E ag	HTR1A agonist	HTR1E antagonist
COc1ccc(N2CCN(c3oc(COc4ccc(Cl)cc4Cl)nc3C#N)CC2)cc1	59*	0	3	0	-1	-1
COc1cccc(Cn2c(-c3nonc3N)nc3ccccc32)c1	46*	0	4	0	-2	39*
CCOC(=O)/N=C(/NC(=O)Nc1ccc(C(=O)OCC)cc1)OC	-5	-1	10	9.3*	1	13
N#Cc1c(N)nc(SCc2ccccn2)c(C#N)c1-c1cccs1	.	-2	-1	0	5	30*
O=C(O)CCC1COc2ccccc2O1 (centres undefined)	1	0	2	1	-4	-1
COc1ccc(CN2CCN(C(=O)CC(C)C)CC2)c(OC)c1OC	11	-2	-1	0	-3	6
CC1CCN(c2oc(-c3ccccc3Cl)nc2C#N)CC1	.	0	9	0	1	37*
COc1ccc(C2=Nn3c(nnc3-c3ccccn3)SC2)cc1OC	.	2	3	1	0	39*
CCC(C)NC(=O)N[C@@H](Cc1ccccc1)C(=O)O (some centres undefined)	-2	0	16	0	61*	1
CN(C)CCCN(CCCNC(=O)/C=N/O)Cc1ccccc1	.	-2	6	26*	-3	5
O=C(NC1CCCC1)C(c1cccs1)N(CC1CCCO1)C(=O)Cc1cccs1 (centres undefined)	44*	-2	7	0	0	3
COc1cc(Cn2c(-c3nonc3N)nc3ccccc32)ccc1C	64*	-2	13	-1	-5	52*
Cn1c(CCNC(=O)C(C)(C)C)nc2ccccc21	-10	.	-3	0	1	-14
Cc1nc(=O)c(-c2ccccc2)c(C)n1-c1ccc(O)c(C(=O)O)c1	4	0	8	-2	22*	0
CCc1nn(C(C)C(=O)N2CCN(Cc3ccccc3)CC2)c(=O)c2cc3occc3n12 (centres undefined)	-5	0	8	16*	0	-10
O=C(O)CCC(=O)N1CCN(c2nc3ccccc3s2)CC1	12	-1	-3	15*	-2	4
O=C(NC1CCCCC1)N(Cc1cc2cc3c(cc2[nH]c1=O)OCCO3)CC1CCCO1 (centres undefined)	-14	-1	-6	0	-1	-6
COc1cc(NC(=O)c2cc(CC(C)C)on2)c(OC)cc1Cl	-12	0	3	1	1	-14
Cc1cc(C(F)(F)F)nc(Nc2nc(C)c3ccccc3n2)n1	-5	-1	8	-1	-2	0
O=C(COC(=O)c1cnccn1)c1ccc2c(c1)CCCC2	-14	.	6	0	-1	2
O=C(c1cnn(-c2nc3ccccc3s2)c1)c1ccccc1O	-7	-1	-1	0	21*	12
CC1(C)NC(=O)N(CC(O)Cn2nnc3ccccc32)C1=O (centres undefined)	.	-2	8	-1	-1	-1
Cc1cc(SCC(=O)c2ccccc2)nc(C)n1	-7	-1	8	-1	-1	10
COc1ccc2c(c1)C(C)CC(C)(C)N2C(=O)CSc1ncn[nH]1 (centres undefined)	4	-1	9	0	-1	1
Cc1nnc(SCc2cnc(-c3ccc(C(C)C)cc3)s2)n1C	-15	-1	4	0	-2	5
Cc1ccc(-c2nc(CN(C)C)cc(CN(C)C)c2O)cc1	2	-1	1	-2	-1	-1
CC1CCN(S(=O)(=O)c2cc(Br)cc(C(=O)NC3=NCCS3)c2)CC1	-4	2	-1	0	-1	-4
Cc1nc2ccccc2c2oc(C(=O)NCc3ccccn3)cc12	1	-1	6	0	34*	-1
